Reference: ChEMBL document CHEMBL3259666, “Discovery of a neuroprotective chemical, (S)-N-(3-(3,6-dibromo-9H-carbazol-9-yl)-2-fluoropropyl)-6-methoxypyridin-2-amine [(-)-P7C3-S243], with improved druglike properties” (J Med Chem, 2014)
Activity calls are given as the source filed them. The rule behind the calls is not given here.

Tests used:
[1] = Protein binding in plasma (unknown origin) by ultracentrifugation method; assay type: ADME, cell-free; conditions: read-out: PPB
[2] = Cytotoxicity against human HCC44 cells; assay type: cell-based
Mus musculus [3] = assay: Neuroprotective activity in substantia nigra of C57Bl/6 mouse neurogenesis model assessed as protection from MPTP-induced cell death in mature neurons at 5 mg/kg/day, ip bid administered for 21 days by immunohistochemical analysis relative to vehicle-treated control; assay type: functional, organism-based
Summary of the method: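 MPTP model in adult male C57Bl/6 mice, individually housed 1 week. MPTP free base 30 mg/kg/day IP for 5 days. From day 6 (24 h after the last MPTP dose), compound or vehicle given IP twice daily for 21 days. Mice were then perfused with 4% paraformaldehyde. SNc sectioned at 30 μm intervals and every fourth section stained for TH (DAB, hematoxylin counterstain). TH+ cells counted blinded; mean ± SEM, compared with vehicle + MPTP.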

Cytochrome P450 2B6 = molecular target: T1, Cytochrome P450 2B6 (Homo sapiens, UniProt P20813); assay: Inhibition of CYP2B6 (unknown origin); assay type: ADME
T1 sequence (P20813 whole entry): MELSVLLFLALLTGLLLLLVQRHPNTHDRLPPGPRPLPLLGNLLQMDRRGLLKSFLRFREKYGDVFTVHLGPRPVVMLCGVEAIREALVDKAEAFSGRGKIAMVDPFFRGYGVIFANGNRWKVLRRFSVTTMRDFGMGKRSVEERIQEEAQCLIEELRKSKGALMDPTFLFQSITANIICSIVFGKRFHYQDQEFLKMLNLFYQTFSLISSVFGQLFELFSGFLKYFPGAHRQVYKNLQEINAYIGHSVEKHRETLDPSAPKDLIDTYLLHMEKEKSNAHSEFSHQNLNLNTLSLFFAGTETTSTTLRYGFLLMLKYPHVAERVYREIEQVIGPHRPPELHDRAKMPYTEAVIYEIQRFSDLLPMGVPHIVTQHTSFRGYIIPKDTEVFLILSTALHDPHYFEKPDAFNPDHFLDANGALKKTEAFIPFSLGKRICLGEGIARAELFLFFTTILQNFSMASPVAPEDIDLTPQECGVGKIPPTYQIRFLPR

Cytochrome P450 2D6 = Cytochrome P450 2D6 (Homo sapiens, UniProt P10635); assay: Inhibition of CYP2D6 (unknown origin); assay type: ADME
Cytochrome P450 1A2 = molecular target: T2, Cytochrome P450 1A2 (Homo sapiens, UniProt P05177); assay: Inhibition of CYP1A2 (unknown origin); assay type: ADME
T2 sequence (P05177 whole entry): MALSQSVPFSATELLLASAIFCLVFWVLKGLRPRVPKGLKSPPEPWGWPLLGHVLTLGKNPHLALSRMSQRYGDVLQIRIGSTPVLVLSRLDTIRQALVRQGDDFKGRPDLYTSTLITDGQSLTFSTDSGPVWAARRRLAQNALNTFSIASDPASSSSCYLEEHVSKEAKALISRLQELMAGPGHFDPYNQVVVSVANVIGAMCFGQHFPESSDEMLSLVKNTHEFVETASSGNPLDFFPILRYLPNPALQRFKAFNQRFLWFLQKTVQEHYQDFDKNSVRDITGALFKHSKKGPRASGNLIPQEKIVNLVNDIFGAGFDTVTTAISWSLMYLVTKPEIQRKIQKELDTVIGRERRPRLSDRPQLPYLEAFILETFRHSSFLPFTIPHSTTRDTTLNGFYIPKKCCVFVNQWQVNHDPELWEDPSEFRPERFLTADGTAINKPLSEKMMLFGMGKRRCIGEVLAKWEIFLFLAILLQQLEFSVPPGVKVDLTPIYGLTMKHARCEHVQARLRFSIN

Mus musculus [4] = assay: Neuroprotective activity in wild type C57BL/J6 mouse assessed as survival of newborn hippocampal neurons at 0.1 to 10 uM, icv administered for 7 days by BrdU staining-based microscopy relative to vehicle-treated control; assay type: functional, organism-based
Summary of the method: (§1)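 Adult (12-week) wild-type C57BL/J6 mice. Compound infused ICV into the left lateral ventricle by osmotic minipump at 0.5 μL/h for 7 days, with BrdU 50 mg/kg/day IP for 6 days. Perfused 24 h after the last BrdU dose. BrdU antigen unmasked (formamide/SSC at 65 °C, then 2 M HCl); anti-BrdU staining. BrdU+ cells in the contralateral dentate gyrus SGZ counted in every fifth 40 μm section and normalised to dentate gyrus volume.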

hERG (KCNH2) = hERG (KCNH2) (Homo sapiens, UniProt Q12809); assay: Inhibition of human ERG channel at 50 uM by patch clamp technique
Cytochrome P450 3A4 = Cytochrome P450 3A4 (Homo sapiens, UniProt P08684); assay: Inhibition of CYP3A4 (unknown origin); assay type: ADME
Cytochrome P450 2C9 = Cytochrome P450 2C9 (Homo sapiens, UniProt P11712); assay: Inhibition of CYP2C9 (unknown origin); assay type: ADME
Translocator protein = Translocator protein (Homo sapiens, UniProt P30536); assay: Inhibition of TSPO (unknown origin)
NCI-H2009 = assay: Cytotoxicity against human NCI-H2009 cells; assay type: cell-based
Cytochrome P450 2C8 = molecular target: T3, Cytochrome P450 2C8 (Homo sapiens, UniProt P10632); assay: Inhibition of CYP2C8 (unknown origin); assay type: ADME
T3 sequence (P10632 whole entry): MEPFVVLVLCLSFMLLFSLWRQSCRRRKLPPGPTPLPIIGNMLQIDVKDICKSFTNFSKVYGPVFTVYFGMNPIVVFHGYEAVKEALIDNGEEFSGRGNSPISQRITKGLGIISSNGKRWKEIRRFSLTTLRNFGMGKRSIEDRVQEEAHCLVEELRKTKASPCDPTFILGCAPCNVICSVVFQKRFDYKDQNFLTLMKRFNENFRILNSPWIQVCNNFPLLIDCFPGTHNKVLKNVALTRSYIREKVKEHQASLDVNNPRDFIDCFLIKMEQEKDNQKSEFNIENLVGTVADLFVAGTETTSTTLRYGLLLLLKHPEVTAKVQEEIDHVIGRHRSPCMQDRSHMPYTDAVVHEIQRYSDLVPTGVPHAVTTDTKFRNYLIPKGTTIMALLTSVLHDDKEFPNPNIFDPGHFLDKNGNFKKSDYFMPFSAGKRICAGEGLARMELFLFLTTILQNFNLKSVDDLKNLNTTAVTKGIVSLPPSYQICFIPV

Mus musculus [5] = assay: Neuroprotective activity in wild type C57BL/J6 mouse assessed as survival of newborn hippocampal neurons at 10 uM, icv administered for 7 days by BrdU staining-based microscopy relative to vehicle-treated control; assay type: functional, organism-based; summary of the method: as §1
NCI-H2122 = assay: Cytotoxicity against human NCI-H2122 cells; assay type: cell-based
Cytochrome P450 2C19 = Cytochrome P450 2C19 (Homo sapiens, UniProt P33261); assay: Inhibition of CYP2C19 (unknown origin); assay type: ADME
Mus musculus [6] = assay: Neuroprotective activity in wild type C57BL/J6 mouse assessed as survival of newborn hippocampal neurons at 10 uM, icv administered for 7 days by BrdU staining-based immunohistochemical analysis relative to vehicle-treated control; assay type: functional, organism-based
Summary of the method: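 Adult (12 week old) C57BL/J6 mice, environmentally deprived; compound infused via osmotic minipump into left lateral ventricle at 0.5 μL/h for 7 days. BrdU IP 50 mg kg–1 day–1 for 6 days during infusion; perfusion 24 h after last BrdU. BrdU+ cells in SGZ/dentate gyrus of contralateral hemisphere counted in every fifth 40 μm section, normalized to dentate gyrus volume; mean ± SEM.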

Sequence of hERG (KCNH2) (Q12809 whole entry): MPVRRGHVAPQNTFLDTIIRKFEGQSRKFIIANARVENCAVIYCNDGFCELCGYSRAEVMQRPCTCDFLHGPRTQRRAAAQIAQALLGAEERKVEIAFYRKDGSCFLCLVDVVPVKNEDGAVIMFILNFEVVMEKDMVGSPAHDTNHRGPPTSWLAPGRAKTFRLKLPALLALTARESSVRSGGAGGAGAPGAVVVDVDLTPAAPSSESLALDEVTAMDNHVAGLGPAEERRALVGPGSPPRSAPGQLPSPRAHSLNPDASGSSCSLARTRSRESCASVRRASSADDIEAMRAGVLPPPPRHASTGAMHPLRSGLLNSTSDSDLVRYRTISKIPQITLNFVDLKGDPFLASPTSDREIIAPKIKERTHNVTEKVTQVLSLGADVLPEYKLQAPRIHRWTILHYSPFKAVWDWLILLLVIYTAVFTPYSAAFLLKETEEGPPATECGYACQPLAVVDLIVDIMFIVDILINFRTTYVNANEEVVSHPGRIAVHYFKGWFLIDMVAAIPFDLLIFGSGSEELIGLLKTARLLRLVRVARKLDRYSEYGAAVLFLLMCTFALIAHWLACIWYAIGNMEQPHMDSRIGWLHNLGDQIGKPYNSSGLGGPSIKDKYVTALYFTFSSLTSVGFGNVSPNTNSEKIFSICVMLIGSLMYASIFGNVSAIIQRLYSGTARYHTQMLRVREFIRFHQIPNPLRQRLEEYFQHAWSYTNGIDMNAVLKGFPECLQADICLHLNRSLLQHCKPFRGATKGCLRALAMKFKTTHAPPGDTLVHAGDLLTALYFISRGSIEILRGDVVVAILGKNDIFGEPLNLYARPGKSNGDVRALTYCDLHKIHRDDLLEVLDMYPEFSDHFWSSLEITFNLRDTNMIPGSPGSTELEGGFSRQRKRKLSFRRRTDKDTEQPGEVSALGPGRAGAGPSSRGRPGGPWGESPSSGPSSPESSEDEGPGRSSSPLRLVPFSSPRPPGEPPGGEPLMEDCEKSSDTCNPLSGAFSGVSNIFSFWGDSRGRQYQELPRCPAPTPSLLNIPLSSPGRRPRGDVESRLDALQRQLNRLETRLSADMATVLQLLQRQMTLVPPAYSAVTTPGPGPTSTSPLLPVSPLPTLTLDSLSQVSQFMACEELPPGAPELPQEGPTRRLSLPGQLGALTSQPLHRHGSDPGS
Sequence of Cytochrome P450 3A4 (P08684 whole entry): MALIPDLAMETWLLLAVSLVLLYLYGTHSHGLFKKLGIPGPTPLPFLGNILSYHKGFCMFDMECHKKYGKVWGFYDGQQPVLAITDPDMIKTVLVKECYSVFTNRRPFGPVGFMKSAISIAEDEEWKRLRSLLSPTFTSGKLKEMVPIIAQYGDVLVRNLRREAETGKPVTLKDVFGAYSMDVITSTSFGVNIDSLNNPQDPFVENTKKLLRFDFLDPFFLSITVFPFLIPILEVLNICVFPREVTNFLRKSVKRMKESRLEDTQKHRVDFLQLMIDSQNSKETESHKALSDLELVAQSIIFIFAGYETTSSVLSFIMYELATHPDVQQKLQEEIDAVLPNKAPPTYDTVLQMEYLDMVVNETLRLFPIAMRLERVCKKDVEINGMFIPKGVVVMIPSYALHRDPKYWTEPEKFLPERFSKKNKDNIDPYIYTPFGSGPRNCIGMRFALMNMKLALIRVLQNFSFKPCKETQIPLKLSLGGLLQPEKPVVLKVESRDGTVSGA
Sequence of Cytochrome P450 2D6 (P10635 whole entry): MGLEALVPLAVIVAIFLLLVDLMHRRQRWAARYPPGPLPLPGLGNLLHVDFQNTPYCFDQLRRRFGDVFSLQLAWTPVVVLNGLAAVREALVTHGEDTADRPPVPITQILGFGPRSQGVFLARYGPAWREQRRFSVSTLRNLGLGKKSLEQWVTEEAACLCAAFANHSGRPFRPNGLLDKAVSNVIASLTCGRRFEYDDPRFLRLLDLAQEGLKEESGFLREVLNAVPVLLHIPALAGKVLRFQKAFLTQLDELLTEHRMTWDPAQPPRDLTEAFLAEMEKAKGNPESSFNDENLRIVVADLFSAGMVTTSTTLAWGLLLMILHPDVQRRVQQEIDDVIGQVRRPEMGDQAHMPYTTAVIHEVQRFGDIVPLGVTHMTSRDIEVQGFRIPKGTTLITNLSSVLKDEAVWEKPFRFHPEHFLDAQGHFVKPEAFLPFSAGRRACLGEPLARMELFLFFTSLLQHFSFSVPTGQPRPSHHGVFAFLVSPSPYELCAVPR
Sequence of Cytochrome P450 2C19 (P33261 whole entry): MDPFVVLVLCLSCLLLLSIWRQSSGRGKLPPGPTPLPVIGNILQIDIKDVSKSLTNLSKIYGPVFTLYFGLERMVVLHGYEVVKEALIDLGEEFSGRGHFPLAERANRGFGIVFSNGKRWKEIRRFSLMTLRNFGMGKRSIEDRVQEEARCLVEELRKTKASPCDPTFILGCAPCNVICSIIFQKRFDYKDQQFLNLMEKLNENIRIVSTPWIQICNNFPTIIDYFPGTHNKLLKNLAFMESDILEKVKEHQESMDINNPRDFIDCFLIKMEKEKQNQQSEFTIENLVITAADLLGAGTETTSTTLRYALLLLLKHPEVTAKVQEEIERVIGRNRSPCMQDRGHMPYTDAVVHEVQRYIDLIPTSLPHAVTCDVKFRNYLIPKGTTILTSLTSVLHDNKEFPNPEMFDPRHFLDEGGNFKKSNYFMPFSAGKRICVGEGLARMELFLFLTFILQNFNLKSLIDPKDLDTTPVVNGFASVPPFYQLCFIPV
Sequence of Translocator protein (P30536 whole entry): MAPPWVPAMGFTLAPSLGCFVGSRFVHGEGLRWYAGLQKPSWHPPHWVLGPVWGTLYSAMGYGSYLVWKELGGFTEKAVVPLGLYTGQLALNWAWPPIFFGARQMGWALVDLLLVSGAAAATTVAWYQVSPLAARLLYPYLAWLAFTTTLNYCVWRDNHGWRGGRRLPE
Sequence of Cytochrome P450 2C9 (P11712 whole entry): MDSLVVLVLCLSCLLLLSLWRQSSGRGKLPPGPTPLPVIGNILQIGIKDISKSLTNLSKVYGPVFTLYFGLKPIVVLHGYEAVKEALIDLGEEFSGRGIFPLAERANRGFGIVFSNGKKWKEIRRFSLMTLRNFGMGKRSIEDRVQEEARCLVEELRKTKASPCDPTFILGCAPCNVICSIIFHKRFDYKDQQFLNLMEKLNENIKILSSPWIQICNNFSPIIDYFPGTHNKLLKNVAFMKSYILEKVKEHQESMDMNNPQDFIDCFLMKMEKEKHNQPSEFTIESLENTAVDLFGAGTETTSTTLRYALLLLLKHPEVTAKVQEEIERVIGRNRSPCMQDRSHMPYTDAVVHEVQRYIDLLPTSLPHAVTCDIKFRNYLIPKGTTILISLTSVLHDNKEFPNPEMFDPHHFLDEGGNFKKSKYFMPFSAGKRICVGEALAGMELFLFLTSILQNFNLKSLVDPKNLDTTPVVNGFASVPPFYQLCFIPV

Structure (SMILES): COc1cccc(NC[C@H](F)Cn2c3ccc(Br)cc3c3cc(Br)ccc32)n1
- fraction unbound [1]: < 0.01
- IC50 [2]: > 10 µM
- Activity (Mus musculus [3]): Active
- inhibition (INH) (Cytochrome P450 2B6): Active
- inhibition (INH) (Cytochrome P450 2D6): Active
- IC50 (Cytochrome P450 1A2): 20 µM
- Activity (Mus musculus [4]): Active
- inhibition at 50 µM (hERG (KCNH2)): < 15%
- inhibition (INH) (Cytochrome P450 3A4): Active
- inhibition (INH) (Cytochrome P450 2C9): Active
- IC50 (Translocator protein): 0.35 µM
- IC50 (NCI-H2009): > 10 µM
- inhibition (INH) (Cytochrome P450 2C8): Active
- Activity (Mus musculus [5]): Active
- IC50 (NCI-H2122): > 10 µM
- IC50 (Cytochrome P450 2C19): 1.9 µM

Structure (SMILES): NCC(F)Cn1c2ccc(Br)cc2c2cc(Br)ccc21 (configuration not stated)
- Activity (Mus musculus [6]): Active
